From publication PMC4339026 (Biopolymers, 2014) come the findings set out here.

The IC50 is the midpoint of a concentration-inhibition curve.

The experiment has as its target T1, meprin α (Homo sapiens, UniProt Q16819).
T1 sequence (Q16819 66-653 limits assumed): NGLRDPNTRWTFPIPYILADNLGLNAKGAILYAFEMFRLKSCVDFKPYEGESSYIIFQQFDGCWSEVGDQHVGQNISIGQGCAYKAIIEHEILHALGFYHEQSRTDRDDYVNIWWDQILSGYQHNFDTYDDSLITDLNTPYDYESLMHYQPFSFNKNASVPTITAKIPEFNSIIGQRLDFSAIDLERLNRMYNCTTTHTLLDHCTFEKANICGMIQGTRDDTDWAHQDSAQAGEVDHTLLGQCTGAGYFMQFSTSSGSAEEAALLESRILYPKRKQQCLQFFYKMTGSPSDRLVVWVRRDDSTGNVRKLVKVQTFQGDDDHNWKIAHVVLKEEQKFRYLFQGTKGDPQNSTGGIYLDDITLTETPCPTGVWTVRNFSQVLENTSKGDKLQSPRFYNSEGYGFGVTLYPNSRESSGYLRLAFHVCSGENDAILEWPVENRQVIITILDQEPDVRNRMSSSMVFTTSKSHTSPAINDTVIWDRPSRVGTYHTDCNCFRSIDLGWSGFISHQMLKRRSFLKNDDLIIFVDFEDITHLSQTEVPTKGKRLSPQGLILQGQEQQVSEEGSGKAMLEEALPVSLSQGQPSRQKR
The experiment is described as follows: Meprin α HTS FRET assay, dose response. Type of experiment: biochemical. To be noted: read-out: IC50 Meprin α; selectivity testing; n = 3 Mean ± SD. The essentials: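 Recombinant human Strep-tagged meprin α was expressed in baculovirus-infected BTI-TN-5B1-4 cells, trypsin-activated, then freed of trypsin. It was used as a 2x solution at 2.6 nM in 50 mM Hepes, 0.01% Brij-35, pH 7.5. Test compound was pre-incubated 30 min at RT, then 2x (MCA)-YVADAPK-(K-ε-DNP) at 20 μM was added for 1 h at RT. Read at ex 324/em 393 nm. 3-fold dilutions in quadruplicate; 4-parameter fit; 0.1% or 1.0% DMSO.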

As for `O=C(Nc1cc(C(=O)Nc2ccc(S(=O)(=O)O)cc2S(=O)(=O)O)cc(C(=O)Nc2ccc(S(=O)(=O)O)cc2S(=O)(=O)O)c1)Nc1cc(C(=O)Nc2ccc(S(=O)(=O)O)cc2S(=O)(=O)O)cc(C(=O)Nc2ccc(S(=O)(=O)O)cc2S(=O)(=O)O)c1` [NF449, 4,4′,4″,4‴-[Carbonyl-bis[imino-5,1,3-benzenetriylbis-(carbonyl-imino)]]tetrakis(benzene-1,3-disulfonic acid)], the IC50 was more than 100 µM.
